Reference: ChEMBL document CHEMBL4480465, “Anti-inflammatory Mono- and Dimeric Sorbicillinoids from the Marine-Derived Fungus Trichoderma reesei 4670” (J Nat Prod, 2019)
Active and inactive are the calls of the source. No cut-off for these calls is given here.

How the values were obtained:
[1] = system: MCF7; test: Cytotoxicity against human MCF7 cells by MTT assay; type: functional, cell-based
[2] = system: RAW264.7; test: Cytotoxicity against mouse RAW264.7 cells by MTT assay; type: cell-based
[3] = system: HeLa; test: Cytotoxicity against human HeLa cells by MTT assay; type: functional, cell-based
[4] = system: HepG2; test: Cytotoxicity against human HepG2 cells by MTT assay; type: functional, cell-based
[5] = system: RAW264.7; test: Antiinflammatory activity against mouse RAW264.7 cells assessed as inhibition of LPS-induced nitric oxide production measured after 24 hrs; type: functional, cell-based; settings: RAW264.7, 24 h
How it was run: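 RAW264.7 cells seeded at 5 × 10^4 per well and grown 24 h, then given LPS (1 μg/mL) together with graded compound concentrations (DMSO stocks) for 24 h. NO in the medium was read with nitric oxide detection reagents I and II, measuring absorbance at 540 nm. IC50 came from normalized response–variable slope curve fits, mean of n = 3.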

| SMILES | Activity [1] | IC50 [2] | Activity [3] | Activity [4] | IC50 [5] |
| --- | --- | --- | --- | --- | --- |
| C/C=C/C=C/C(O)=C1\C(=O)C(C)=C(O)[C@@]2(C)O[C@@]3(O)[C@@](C)(O)CC4=C(O[C@H](/C=C/C)CC4=O)[C@@]3(C)[C@@H]12 | inactive | > 50 µM | inactive | inactive | 32 µM |
| C/C=C/C=C/C(O)=C1/C(=O)C(C)=C(O)[C@@]2(C)O[C@@]3(O)[C@@](C)(O)CC(C(=O)CC/C=C/C)=C(O)[C@@]3(C)[C@@H]12 | inactive | > 50 µM | inactive | inactive | 5.9 µM |
| C/C=C/CCCc1cc(C)c(O)cc1O | inactive | > 50 µM | inactive | inactive | 13 µM |
| CC1=C(O)[C@@]2(C)O[C@@]3(O)[C@@](C)(O)CC(C(=O)CC/C=C/CO)=C(O)[C@@]3(C)[C@H]2\C(=C(O)/C=C/C=C/CO)C1=O | inactive | > 50 µM | inactive | inactive | 24 µM |
| Cc1cc(C(=O)CCC(=O)O)c(O)cc1O | inactive | > 50 µM | inactive | inactive | > 50 µM |
| Cc1cc(C(=O)CC/C=C/CO)c(O)cc1O | inactive | > 50 µM | inactive | inactive | 0.94 µM |
| CC1=C(O)[C@@]2(C)O[C@@]3(O)[C@@](C)(O)C\C(=C(O)/C=C/C=C/CO)C(=O)[C@@]3(C)[C@H]2\C(=C(O)/C=C/C=C/CO)C1=O | inactive | > 50 µM | inactive | inactive | > 50 µM |
| C/C=C/C=C/C(O)=C1\C[C@](C)(O)[C@]2(O)O[C@]3(C)C(O)=C(C)C(=O)/C(=C(O)/C=C/C=C/CO)[C@@H]3[C@]2(C)C1=O | inactive | > 50 µM | inactive | inactive | 6.1 µM |
| Cc1cc(C(=O)CCCCCO)c(O)cc1O | inactive | > 50 µM | inactive | inactive | > 50 µM |
| C/C=C/C=C/C(O)=C1\C(=O)C(C)=C(O)[C@@]2(C)O[C@@]3(O)[C@@](C)(O)CC4=C(O[C@@H](/C=C/C)CC4=O)[C@@]3(C)[C@@H]12 | inactive | > 50 µM | inactive | inactive | 22 µM |
| C/C=C/CCC(=O)C1=C(O)[C@@]2(C)[C@H]3\C(=C(O)/C=C/C=C/CO)C(=O)C(C)=C(O)[C@@]3(C)O[C@@]2(O)[C@@](C)(O)C1 | inactive | > 50 µM | inactive | inactive | 22 µM |
| Cc1cc2c(c(C)c1O)O[C@H](/C=C/CO)CC2=O | inactive | > 50 µM | inactive | inactive | 8.5 µM |
| C/C=C/C=C/C(=O)c1c(O)c(C)cc(C)c1O | inactive | > 50 µM | inactive | inactive | 3.3 µM |
| Cc1cc2c(c(C)c1O)O[C@H](CCCO)CC2=O | inactive | > 50 µM | inactive | inactive | 38 µM |
| Cc1c(O)c(O)cc(C(=O)CC/C=C/CO)c1O | inactive | > 50 µM | inactive | inactive | 6.1 µM |
| Cc1c(O)ccc(C(=O)C[C@@H]2CC[C@H]([C@H](C)O)O2)c1O | inactive | > 50 µM | inactive | inactive | > 50 µM |
| C/C=C/C=C/C(O)=C1/C(=O)[C@]2(C)C(=O)[C@@](C)(O)[C@H]1[C@@H]1CC(=O)N(C)[C@@H]12 | inactive | > 50 µM | inactive | inactive | > 50 µM |
| Cc1cc(C(=O)/C=C/C=C/CO)c(O)c(C)c1O | inactive | > 50 µM | inactive | inactive | 6.8 µM |
| C/C=C/C=C/C(O)=C1\C[C@](C)(O)[C@]2(O)O[C@]3(C)C(O)=C(C)C(=O)/C(=C(O)/C=C/C=C/C)[C@@H]3[C@]2(C)C1=O | inactive | > 50 µM | inactive | inactive | 9.9 µM |
| C/C=C/CCC(=O)c1cc(C)c(O)cc1O [SOHIRNONE A] | inactive | > 50 µM | inactive | inactive | 14 µM |
| Cc1cc(C(=O)CCC(=O)O)c(O)c(C)c1O | inactive | > 50 µM | inactive | inactive | > 50 µM |
| COc1ccc2c(c1)c(CC(=O)O)c(C)n2C(=O)c1ccc(Cl)cc1 [INDOMETHACIN] | – | > 50 µM | – | – | 41 µM |
| Cc1cc(C(=O)CC/C=C/CO)c(O)c(C)c1O | inactive | > 50 µM | inactive | inactive | 2.9 µM |
| C/C=C/[C@@H](O)CC(=O)c1cc(C)c(O)cc1O | inactive | > 50 µM | inactive | inactive | 12 µM |
| Cc1cc(C(=O)CC/C=C/C(=O)O)c(O)cc1O | inactive | > 50 µM | inactive | inactive | > 50 µM |
